Calls of active or inactive are those of the source. The rule behind the calls is not given here.
Key:
[1] = Cumulative drug excretion in mouse feces at 5 mg/kg, po administered as single dose measured after 72 hrs; format: ADME, organism-based; conditions: faeces, read-out: Drug excretion
Outline: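 Single oral (gavage, 0.5% CMC-Na) or iv (tail vein, PEG400) dosing was given to male Kunming mice or Sprague Dawley rats held in metabolic cages. Urine and feces were collected at intervals to 72 h. Feces were dried, ground and homogenized in water (1:9 w/v). Samples were precipitated with acetonitrile containing internal standard and analysed by LC-MS/MS.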

[2] = Oral bioavailability in rat at 3.5 mg/kg administered as single dose; format: ADME, organism-based; conditions: in vivo
Outline: (§1)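 Male Kunming mice (20–25 g) and male SD rats (180–220 g) were fasted 12 h before dosing. Compound was suspended in 0.5% CMC-Na and given by gavage (5 mg/kg mice, 3.5 mg/kg rats), or dissolved in PEG400 and given iv via tail vein (0.5 mg/kg mice, 0.35 mg/kg rats). Plasma was sampled from 5 min to 24 h and analysed by LC-MS/MS (n=3). F = AUCoral/AUCiv.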

[3] = tested on: Influenza A virus; assay: Antiviral activity against Influenza A virus (A/Puerto Rico/8/1934(H1N1)) infected in Kunming mouse assessed as decrease in lung TNFalpha level at 5 to 10 mg/kg/day, po starting 4 hrs after viral challenge and continued for 4 days by ELISA; format: functional, organism-based
Outline: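 Four-week-old female Kunming mice received PR8 intranasally (500 PFU/mouse in 40 µL PBS) and were then dosed once daily orally or intranasally. Lungs were collected on day 4, and TNF-α and IL-6 in lung tissue were measured by ELISA.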

[4] = Tmax in rat at 3.5 mg/kg , po administered as single dose; format: ADME, organism-based; conditions: in vivo; outline: as §1
[5] = tested on: Influenza A virus; assay: Antiviral activity against Influenza A virus (A/California/04/2009(H1N1)) infected in MDCK cells by HA assay; format: functional, organism-based
Outline: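 MDCK cells were infected at high moi (≈3.0 PFU/cell). Virus-containing supernatants were serially diluted 2-fold and mixed with an equal volume of 1% chicken red blood cells. After 60 min at 4 °C, wells were scored for button sedimentation versus opaque agglutination to give titers.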

[6] = tested on: Influenza A virus; assay: Antiviral activity against Influenza A virus (A/Puerto Rico/8/1934(H1N1)) infected in Kunming mouse assessed as mouse survival at 40 ug/day dosed intranasally starting 4 hrs after viral challenge and continued for 7 days and measured on day 14 by plaque assay; format: functional
Outline: (§2)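 Groups of 10 female Kunming mice were infected intranasally with PR8 (1000 PFU/mouse) on day 0 and dosed once daily for seven days. Weight and clinical signs were recorded daily. Mice losing more than 25% of pre-infection weight were scored dead and euthanized; survivors were killed on day 14.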

[7] = tested on: Influenza A virus; assay: Antiviral activity against Influenza A virus (A/Puerto Rico/8/1934(H1N1)) infected in Kunming mouse assessed as decrease in pulmonary viral titers at 20 to 40 ug/day dosed intranasally starting 4 hrs after viral challenge and continued for 4 days by plaque assay; format: functional, organism-based
Outline: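 Four-week-old female Kunming mice were infected intranasally with PR8 (500 PFU/mouse in 40 µL PBS), randomized, and dosed once daily orally or intranasally. On day 4 the mice were euthanized; lungs were removed, weighed, homogenized in PBS, and titrated by plaque assay.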

[8] = biological target: Neuraminidase (Influenza A virus (A/Puerto Rico/8/1934(H1N1))) (UniProt P03468); assay: Inhibition of neuraminidase in inactivated Influenza A virus (A/Puerto Rico/8/1934(H1N1)) supernatants at 12.5 to 200 ug/mL pre-incubated for 30 mins by fluorescence based assay relative to control
Outline: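 Inactivated PR8 virus supernatant was mixed with compound diluted in 33 mM MES ([…]) and 4 mM CaCl2 for 30 min at 37 °C. MUNANA (20 µM) was then added for 30 min at 37 °C. The reaction was stopped with 25% ethanol and 0.1 M glycine, pH 10.7. Fluorescence was read at ex 360 and em 440 nm.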

[9] = Metabolic stability in mouse liver microsomes at 2 uM after 60 mins; format: ADME, Microsome; conditions: read-out: Stability
Outline: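 Mouse, rat or human liver microsomes (final 0.5 mg/mL protein) were preincubated with an NADPH-regenerating system in 50 mM Tris-HCl pH 7.4 at 37 °C for 5 min. Compound was added at 2 µM final and incubated at 37 °C; NADPH-free incubations served as controls. Reactions were quenched with acetonitrile plus internal standard at 60 min. Percent remaining was measured by LC-MS/MS (n=3).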

[10] = Toxicity in Influenza A virus (A/Puerto Rico/8/1934(H1N1)) infected Kunming mouse assessed as induction of body weight loss at 5 to 10 mg/kg/day, po starting 4 hrs after viral challenge and continued for 7 days by plaque assay; format: organism-based; conditions: in vivo
[11] = tested on: Influenza A virus; assay: Antiviral activity against Influenza A virus (A/Puerto Rico/8/1934(H1N1)) infected in Kunming mouse assessed as improvement in body weight at 20 to 40 ug/day dosed intranasally starting 4 hrs after viral challenge and continued for 7 days and measured up to day 14 by plaque assay; format: functional, organism-based; outline: as §2
[12] = biological target: Hemagglutinin (Influenza A virus (A/Puerto Rico/8/1934(H1N1))) (UniProt P03452); assay: Inhibition of Influenza A virus (A/Puerto Rico/8/1934(H1N1)) Hemagglutinin expressed in African green monkey Vero cells assessed as reduction in virus-induced syncytium formation at 50 ug/ml pre-treated with trypsin followed by compound addition for 15 mins and measured after 2 hrs at pH 5 by HA syncytium assay; format: cell-based
Outline: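 Vero cells were transfected with PR8 HA plasmid (2 µg per well). At 16 h post-transfection, HA was cleaved with 5 µg/mL TPCK-trypsin for 15 min at 37 °C. Cells were pre-incubated with compound for 15 min at 37 °C, then exposed to pH 5.0 buffer containing compound for 10 min at 37 °C. After rinsing, cells were kept in 10% FBS medium for 2 h, stained, and syncytia imaged.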

[13] = biological target: Hemagglutinin (Influenza A virus (A/Puerto Rico/8/1934(H1N1))) (UniProt P03452); assay: Inhibition of conformational changes in Influenza A virus (A/Puerto Rico/8/1934(H1N1)) Hemagglutinin assessed as increase in retention amount of HA1 subunit on HA proteins at 25 to 50 ug/ml added before acidification incubated for 1 hr by conformational change inhibition assay
Outline: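 C-terminal biotinylated H1/PR8 HA (0.2 µg/ml) was captured on streptavidin plates for 1 h at RT. Compound (50, 25, 12.5 µg/ml) was added for 1 h, then 1 M acetate pH 5.25 for 20 min. 2.5 mM DTT was applied for 60 min to remove HA1 from postfusion HA. Retained HA1 was detected with anti-HA1 head antibody and HRP secondary, read as A450 with TMB.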

[14] = tested on: Influenza A virus; assay: Antiviral activity against luciferase tagged Influenza A virus H5N1 pseudovirus infected in MDCK cells assessed as reduction in virus infection at 50 ug/ml using compound pre-treated virus for infection and measured after 48 hrs by luciferase reporter gene assay; format: functional, organism-based
Outline: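 MDCK cells infected with luciferase-expressing H5N1 HA/NA pseudotyped HIV-based virus were treated with compound under four different treatment regimens. Infection was quantified by firefly luciferase glow assay.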

[15] = tested on: Influenza A virus H3N2; assay: Antiviral activity against Influenza A virus H3N2 (A/swine/Minnesota/02719/2009) infected in MDCK cells incubated for 3 days by crystal violet staining based plaque assay; format: functional, organism-based; conditions: 72 h
Outline: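 Confluent MDCK monolayers were exposed to 10-fold serial virus dilutions for 1 h at 37 °C, then washed. The overlay was DMEM with 1.5% agarose, 0.02% DEAE-dextran and 1 µg/ml TPCK-trypsin. After 3 days at 37 °C in 5% CO2, cells were fixed with 0.05% glutaraldehyde, stained with 1% crystal violet in 20% ethanol, and plaques were counted.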

Hemagglutinin (Influenza A virus (A/Puerto Rico/8/1934(H1N1))), sequence (P03452 whole entry, the tested form may be a part): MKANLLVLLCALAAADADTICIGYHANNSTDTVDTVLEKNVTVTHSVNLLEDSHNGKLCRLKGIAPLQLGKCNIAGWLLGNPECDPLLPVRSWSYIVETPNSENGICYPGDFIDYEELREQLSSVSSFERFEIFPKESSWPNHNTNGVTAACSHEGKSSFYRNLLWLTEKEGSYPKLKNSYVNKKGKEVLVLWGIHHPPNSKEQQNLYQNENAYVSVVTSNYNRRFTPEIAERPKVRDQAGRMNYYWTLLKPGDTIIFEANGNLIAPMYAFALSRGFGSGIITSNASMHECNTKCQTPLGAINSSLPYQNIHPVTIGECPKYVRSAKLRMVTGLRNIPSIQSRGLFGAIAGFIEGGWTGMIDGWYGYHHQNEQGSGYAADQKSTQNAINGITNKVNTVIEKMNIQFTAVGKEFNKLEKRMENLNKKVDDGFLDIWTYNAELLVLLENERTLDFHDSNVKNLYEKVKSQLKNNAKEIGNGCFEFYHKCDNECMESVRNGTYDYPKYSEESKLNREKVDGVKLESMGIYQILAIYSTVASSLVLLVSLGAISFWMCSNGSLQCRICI
Neuraminidase (Influenza A virus (A/Puerto Rico/8/1934(H1N1))), sequence (P03468 whole entry): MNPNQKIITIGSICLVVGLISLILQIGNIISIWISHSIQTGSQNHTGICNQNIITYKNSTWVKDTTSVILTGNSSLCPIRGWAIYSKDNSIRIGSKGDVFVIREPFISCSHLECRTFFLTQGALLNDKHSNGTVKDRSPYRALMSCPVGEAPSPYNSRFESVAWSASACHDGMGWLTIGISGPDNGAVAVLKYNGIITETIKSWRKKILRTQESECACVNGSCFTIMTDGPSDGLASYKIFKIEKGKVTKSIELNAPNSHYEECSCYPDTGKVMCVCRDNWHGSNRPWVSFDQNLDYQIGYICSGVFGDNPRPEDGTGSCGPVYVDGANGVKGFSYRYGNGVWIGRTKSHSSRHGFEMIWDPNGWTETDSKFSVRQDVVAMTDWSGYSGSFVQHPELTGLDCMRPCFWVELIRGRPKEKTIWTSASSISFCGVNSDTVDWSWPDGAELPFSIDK

SMILES: CC(=O)c1cc(C)c(O)c(Cc2[nH]c3ccccc3c2Cc2c(O)c(C)cc(C(C)=O)c2O)c1O
- dose excreted at 72 h [1]: 38.4%
- bioavailability [2]: 1.4%
- Activity [3]: Active
- Tmax [4]: 4.3 h
- Activity [5]: Dose-dependent effect
- Survival [6]: 100%
- Activity [7]: Active
- inhibition [8]: < 15%
- remaining at 1 h, 2 µM [9]: 0.8%
- Activity [10]: Non-Toxic
- Activity [11]: Active
- inhibition [12]: Active
- inhibition [13]: Active
- inhibition [14]: Active
- IC50 [15]: < 13 µg/mL

— ChEMBL document CHEMBL4619773, “Chemoreactive-Inspired Discovery of Influenza A Virus Dual Inhibitor to Block Hemagglutinin-Mediated Adsorption and Membrane Fusion” (J Med Chem, 2020)
